Compound activity deposited in PubChem by Johns Hopkins Ion Channel Center.
MrgX1 allo act = positive allosteric modulators of MrgX1, primary screen, HEK293 cells, Fluo-4 calcium flux; FDSS; active compounds read high; AID 588675, 2011; 0.63% of 310,000 active; Mas-related G-protein coupled receptor member X1 (Homo sapiens), Q96LB2; B-score at 10 µM;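 active = plate-corrected calcium response at least 3 library SD above typical, normal starting fluorescence, not activating the receptor alone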;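 note: compound read alongside a low EC10 to EC30 dose of BAM8-22 agonist; peak minus trough fluorescence over baseline measured at the second addition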
Target sequence (Q96LB2 whole entry, looked up): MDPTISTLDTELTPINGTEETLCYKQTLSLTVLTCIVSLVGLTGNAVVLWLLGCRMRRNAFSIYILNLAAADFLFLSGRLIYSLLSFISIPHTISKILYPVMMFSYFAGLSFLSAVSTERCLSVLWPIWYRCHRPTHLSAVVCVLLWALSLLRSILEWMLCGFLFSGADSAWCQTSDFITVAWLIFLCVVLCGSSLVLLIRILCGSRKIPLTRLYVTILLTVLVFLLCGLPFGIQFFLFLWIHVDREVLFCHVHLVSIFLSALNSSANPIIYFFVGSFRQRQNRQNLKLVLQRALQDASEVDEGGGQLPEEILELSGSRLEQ
RGS4 pot = RGS4 potentiators or activators, primary screen, cell-based, HEK293 M3R inducible RGS4, calcium flux | carbachol calcium flux Fluo4; active compounds read low | B-score at 10 µM | 0.92% of 310,000 active | AID 463111, 2010;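 active = B-score of the integrated calcium signal more than 4 SD below the library mean, with starting fluorescence not abnormally high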;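 note: negative B-score means reduced calcium response which marks RGS4 activation or potentiation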
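Assay system: HEK293 FlpIn-TREx cells, stable M3R, doxycycline-inducible RGS4 / Probe or stimulus: carbachol, ECmax concentration / Times: overnight RGS4 induction, 30 min dye load 37 °C, 20 min compound RT / Signal: kinetic calcium fluorescence imaging with Fluo4-AM dye, 2 µM / Measure: Agonist-evoked peak-minus-minimum fluorescence over baseline, integrated ratio, B score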
RGS4 block = RGS4 inhibitors, primary screen, cell-based, HEK293 M3R inducible RGS4, calcium flux | Regulator of G-protein signaling 4 (Homo sapiens), P49798 | Fluo-4 calcium flux; active compounds read high; triggered by carbachol at its EC20 | B-score at 10 µM | 0.45% of 310,000 active | AID 463165, 2010;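 active = B-score, a plate-corrected calcium signal, over three deviations above library mean, with baseline fluorescence within five deviations of library mean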;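 note: RGS4 expression induced by doxycycline in cells with stable M3 receptor; B-score is computed from the integrated fluorescence ratio over baseline after carbachol; higher B-score means a larger calcium signal and so more RGS4 inhibition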
Target sequence (P49798 whole entry, looked up): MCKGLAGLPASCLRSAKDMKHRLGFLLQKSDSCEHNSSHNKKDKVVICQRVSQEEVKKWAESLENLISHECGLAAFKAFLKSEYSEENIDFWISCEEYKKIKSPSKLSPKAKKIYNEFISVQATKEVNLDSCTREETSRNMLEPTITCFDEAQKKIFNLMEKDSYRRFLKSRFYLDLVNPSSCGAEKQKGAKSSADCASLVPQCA
MrgX1 agonist = agonists of human MrgX1 receptor, primary screen, HEK293 cells, Fluo-4 calcium flux. Mas-related G-protein coupled receptor member X1 (Homo sapiens), Q96LB2. Fluo-4 calcium fluorescence, agonist mode; active compounds read high. B-score at 10 µM. 0.44% of 310,000 active. AID 588627, 2011;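 active = calcium response B-score plate-corrected fluorescence ratio at least 3 library SD, with starting fluorescence B-score inside 5 SD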
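Assay system: MrgX1-expressing HEK293 cells / Amount: fifteen thousand cells per well / Doses: test compound in the initial addition of three / Timing: cells plated overnight, dye loaded 0.5 h 37 °C, 0.5 h room temperature / Technique: kinetic calcium dye fluorescence, Fluo-4 NW / Control set: positive and negative controls per plate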
MrgX1 antag = antagonists of human MrgX1 receptor, primary screen, HEK293 cells, Fluo-4 calcium flux; BAM8-22 antagonism; active compounds read low; Mas-related G-protein coupled receptor member X1 (Homo sapiens), Q96LB2; 1.3% of 310,000 active; B-score at 10 µM;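 active = calcium-response B-score plate-corrected more than 3 library SD below zero, starting fluorescence within 5 deviations, no agonist response on first addition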;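 note: peak minus trough fluorescence over baseline after final BAM8-22 challenge near maximal dose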
RGS4 block valid = enhanced carbachol calcium response, M3R/RGS4 cells, RGS4 inhibitor project, cell-based, validation screen, HEK293 M3R/RGS4, calcium flux; shares compounds with RGS4 block; carbachol calcium Fluo-4 fluorescence; carbachol added at its EC20; 0 = buffer wells, 100 = carbachol control; calcium response, % at 10 µM; 65% of 1,700 active; AID 492999, 2010;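 active = duplicate-averaged calcium response above the buffer-only control mean plus 5 SD of those controls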;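 note: integrated fluorescence ratio F max minus min over baseline F0; higher response in RGS4-induced cells means RGS4 inhibition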
RGS4 uninduced = carbachol calcium response in non-induced M3R cells, confirmation, counter-screen for RGS4 inhibitor project, cell-based, HEK293 M3R. shares compounds with RGS4 block. carbachol calcium Fluo-4; submaximal (EC20) carbachol stimulus; buffer wells 0%, carbachol control wells 100%. activity (percent), % at 10 µM. 20% of 1,900 active. AID 493000, 2010; call rule not given here;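 note: RGS4 induction absent so cells express M3R without RGS4; higher means more calcium signal and flags a non-specific hit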
RGS4 inh ctr2 = second counter-screen for RGS4 inhibitors: non-induced cells without carbachol; shares compounds with RGS4 block; HEK293 M3R/RGS4 non-induced, Fluo-4 calcium, no carbachol; normalised: buffer wells 0%, carbachol wells 100%; calcium response (agonist-mode artifact), % at 10 µM; 22% of 1,900 active;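 active = duplicate-averaged calcium rise in uninduced cells above buffer wells' mean plus 5 SD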
Active calls of the source: *. The list is not random: actives were taken first. Their share in the collection is about 3.5%.

What do the screens show for `CC(C)C(=O)Nc1cccc(C(=O)NCc2ccc3c(c2)OCO3)c1`?
MrgX1 allo act: inactive; RGS4 pot: inactive; RGS4 block: inactive; MrgX1 agonist: inactive; MrgX1 antag: inactive

What do the screens show for `Cc1nn2c(-c3ccccc3)ccnc2c1Br`?
MrgX1 allo act: inactive; RGS4 pot: inactive; RGS4 block: inactive; MrgX1 agonist: inactive; MrgX1 antag: inactive; RGS4 block valid: inactive; RGS4 uninduced: inactive; RGS4 inh ctr2: inactive

What do the screens show for `COc1cc(C2C(C(C)=O)=C(O)C(=O)N2Cc2ccccc2)ccc1O` (stereo not drawn)?
MrgX1 allo act: inactive; RGS4 pot: inactive; RGS4 block: inactive; MrgX1 agonist: inactive; MrgX1 antag: inactive

What do the screens show for `COc1ccc(Cl)cc1NC(=O)c1cc(-c2ccc(C)cc2O)n[nH]1`?
MrgX1 allo act: inactive; RGS4 pot: inactive; RGS4 block: inactive; MrgX1 agonist: inactive; MrgX1 antag: inactive; RGS4 uninduced: inactive; RGS4 inh ctr2: inactive

How did COc1cc(OC)cc(-c2cc(N)n(S(=O)(=O)c3cccc4nsnc34)n2)c1 do in these assays?
MrgX1 allo act: inactive; RGS4 pot: inactive; RGS4 block: 4.81*; MrgX1 agonist: inactive; MrgX1 antag: inactive; RGS4 block valid: 8.0%*; RGS4 uninduced: inactive; RGS4 inh ctr2: inactive

Results for O=C(/C=C/c1ccccn1)c1cc(Cl)cc(Cl)c1O ?
MrgX1 allo act: inactive; RGS4 pot: inactive; RGS4 block: 15.1*; MrgX1 agonist: inactive; MrgX1 antag: inactive; RGS4 block valid: 26.0%*; RGS4 uninduced: 63.5%*; RGS4 inh ctr2: inactive

Results for Cc1ccc(NC(=O)CS(=O)CC(=O)N(c2ccc(C)cc2)C(C)C(=O)NC2CCCCC2)cc1 (stereo not drawn) ?
MrgX1 allo act: inactive; RGS4 pot: inactive; RGS4 block: inactive; MrgX1 agonist: inactive; MrgX1 antag: inactive

How did COc1ccc(Nc2nc(N3CCOCC3)nc(N3CCOCC3)n2)c(OC)c1 do in these assays?
MrgX1 allo act: inactive; RGS4 pot: inactive; RGS4 block: inactive; MrgX1 agonist: inactive; MrgX1 antag: inactive; RGS4 block valid: inactive; RGS4 uninduced: inactive; RGS4 inh ctr2: inactive

Results for CCc1ccc(-n2cnc3cc(C(=O)NCC(OC)OC)ccc32)cc1 ?
MrgX1 allo act: inactive; RGS4 pot: inactive; RGS4 block: inactive; MrgX1 agonist: inactive; MrgX1 antag: inactive

What do the screens show for `COc1cc([N+](=O)[O-])ccc1NC(=O)COC(=O)C=C(C)C`?
MrgX1 allo act: inactive; RGS4 pot: inactive; RGS4 block: inactive; MrgX1 agonist: inactive; MrgX1 antag: inactive

How did Cc1cc(C)c(-c2csc(NC(=O)C3=COCCO3)n2)cc1C do in these assays?
MrgX1 allo act: inactive; RGS4 pot: inactive; RGS4 block: inactive; MrgX1 agonist: inactive; MrgX1 antag: inactive; RGS4 uninduced: inactive; RGS4 inh ctr2: inactive

What do the screens show for `O=c1[nH]c(NNC(=S)NCc2ccccc2)nc2c1C1(CCCCC1)Cc1ccccc1-2`?
MrgX1 allo act: inactive; RGS4 pot: inactive; RGS4 block: 12.6*; MrgX1 agonist: inactive; MrgX1 antag: inactive; RGS4 block valid: 30.0%*; RGS4 uninduced: inactive; RGS4 inh ctr2: inactive

Results for CC1=NN(c2ccc(Cl)cc2)C(=O)C1C(c1cccc(O)c1)c1c(C)[nH]n(-c2ccc(Cl)cc2)c1=O (stereo not drawn) ?
MrgX1 allo act: inactive; RGS4 pot: inactive; RGS4 block: inactive; MrgX1 agonist: inactive; MrgX1 antag: inactive; RGS4 uninduced: 35.5%*; RGS4 inh ctr2: inactive

How did COc1ccc(Nc2nnc(-c3ccc(C)cc3)c3ccccc23)cc1C(=O)N1CCCCC1 do in these assays?
MrgX1 allo act: inactive; RGS4 pot: inactive; RGS4 block: inactive; MrgX1 agonist: inactive; MrgX1 antag: inactive; RGS4 uninduced: inactive; RGS4 inh ctr2: inactive

How did COc1cc(C(=O)Nc2cccc3cccnc23)cc(OC)c1OC do in these assays?
MrgX1 allo act: inactive; RGS4 pot: inactive; RGS4 block: inactive; MrgX1 agonist: inactive; MrgX1 antag: inactive; RGS4 block valid: inactive; RGS4 uninduced: inactive; RGS4 inh ctr2: inactive

What do the screens show for `COc1cccc(C(=O)Nc2ccccc2F)c1`?
MrgX1 allo act: inactive; RGS4 pot: inactive; RGS4 block: inactive; MrgX1 agonist: inactive; MrgX1 antag: inactive

Results for CCc1ccc(Nc2nc(N)nc(CSc3nc4ccccc4s3)n2)cc1 ?
MrgX1 allo act: inactive; RGS4 pot: inactive; RGS4 block: inactive; MrgX1 agonist: inactive; MrgX1 antag: inactive; RGS4 block valid: inactive; RGS4 uninduced: inactive; RGS4 inh ctr2: inactive

Results for CC(C)C(NC(=O)CN1C(=O)c2ccccc2C1=O)c1ccccc1 (stereo not drawn) ?
MrgX1 allo act: inactive; RGS4 pot: inactive; RGS4 block: inactive; MrgX1 agonist: inactive; MrgX1 antag: inactive

What do the screens show for `CCOc1ccc(-c2nnc(Nc3ccc(OC)c(C(=O)N4CCCCC4)c3)c3ccccc23)cc1`?
MrgX1 allo act: inactive; RGS4 pot: inactive; RGS4 block: inactive; MrgX1 agonist: inactive; MrgX1 antag: inactive; RGS4 block valid: inactive; RGS4 uninduced: inactive; RGS4 inh ctr2: inactive

What do the screens show for `C/C(=N\N=C(/N)SC1CC(=O)N(c2ccc(Br)cc2)C1=O)c1cccs1` (stereo not drawn)?
MrgX1 allo act: inactive; RGS4 pot: inactive; RGS4 block: 10.6*; MrgX1 agonist: inactive; MrgX1 antag: inactive; RGS4 block valid: 37.0%*; RGS4 uninduced: 31.0%*; RGS4 inh ctr2: inactive

How did NS(=O)(=O)c1ccc(NC(=O)c2cccc(Cl)c2)cc1 do in these assays?
MrgX1 allo act: inactive; RGS4 pot: inactive; RGS4 block: inactive; MrgX1 agonist: inactive; MrgX1 antag: inactive

What do the screens show for `O=C(O)c1ccc(/C=C2\COc3ccccc3C2=O)cc1`?
MrgX1 allo act: inactive; RGS4 pot: inactive; RGS4 block: 30.9*; MrgX1 agonist: inactive; MrgX1 antag: inactive; RGS4 block valid: 45.0%*; RGS4 uninduced: inactive; RGS4 inh ctr2: inactive
